The test system of assay [1] is Spodoptera litura. Briefly: Insect growth regulatory activity against Spodoptera litura third-instar larvae assessed as abnormal or dead larva level at 0.1% measured after 24 hr post compound treatment by leaf-dip method. The class given is functional. Put shortly: (§1)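 Third-instar larvae were reared on artificial diet, newly moulted and pre-weighed at 30–40 mg. The 0.1% solution was a stock, applied at different concentrations. Leaves on moistened filter paper in Petri dishes were sprayed with the test solution and dried. Ten larvae were placed per dish, in triplicate, with carrier-solvent controls. Larval weight, mortality, pupation, deformed pupae, intermediates, adult emergence and deformed adults were recorded after 24 h.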

A further assay concerns Macrophomina phaseolina. Briefly: Antifungal activity against Rhizoctonia bataticola by food poison technique. The following applies: read-out: ED50 (the source's name). The class given is functional.
The test system of a further assay is Fusarium oxysporum. Briefly: Antifungal activity against Fusarium oxysporum by food poison technique. Format: functional. As to conditions: read-out: ED50 (the source's name).
Assay [2] can be described thus: Inhibition of soil urease assessed as urea-N level at 1% compound level measured after 9 hr. As to conditions: concentration not given here. Put shortly: (§2)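 Soil from cultivated institute farm fields, 50 g air-dried per beaker, moisture kept daily with distilled water. Compound in acetone added at 1% of applied urea-N (0.1 mg); urea-alone control; completely randomized design, three replicates. 5 g samples taken at 9 and 27 h, extracted with 1 M sodium sulfate containing phenyl mercuric acetate to stop hydrolysis; urea-N estimated.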

Assay [3] relates to Spodoptera litura. The assay is described as follows: Insecticidal activity against Spodoptera litura third-instar larvae exposed to 0.1% compound on ventral side of larvae assessed as mortality after 24 hr post compound treatment by contact method. The class given is functional. Put shortly:
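Topical treatment of third-instar larvae aged 7 ± 1 day. Each treatment was run in triplicate with solvent as control. Mortality was recorded after 24 h.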

Assay [4] relates to Spodoptera litura. Briefly: Insect growth regulatory activity against Spodoptera litura third-instar larvae assessed as normal adult level at 0.1% measured after 24 hr post compound treatment by leaf-dip method. The class given is functional.
Assay [5] concerns Spodoptera litura. The assay is described as follows: Insect growth regulatory activity against Spodoptera litura third-instar larvae assessed as mortality at 0.1% measured after 24 hr post compound treatment by leaf-dip method. Format: functional. Put shortly:
as §1

A further assay relates to Alternaria porri. The assay is described as follows: Antifungal activity against Alternaria porri by food poison technique. As to conditions: read-out: ED50 (the source's name). Format: functional.
In another assay the test system is Athelia rolfsii. The assay is described as follows: Antifungal activity against Athelia rolfsii by food poison technique. Format: functional. The following applies: Agroathelia rolfsii; read-out: ED50 (the source's name).
Assay [6] has as its system Spodoptera litura. The assay is described as follows: Insect growth regulatory activity against Spodoptera litura third-instar larvae assessed as abnormal pupa or dead pupa level at 0.1% measured after 24 hr post compound treatment by leaf-dip method. The class given is functional. A digest of the protocol: as §1
Assay [7] has as its system Spodoptera litura. Briefly: Insecticidal activity against Spodoptera litura third-instar larvae fed on 0.1% compound pre-treated castor leaves assessed as mortality after 24 hr post compound treatment by feeding method. The class given is functional. A digest of the protocol:
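Castor leaf was dipped for 2 s in a 0.1% solution, air-dried and placed on moist filter paper in 9 cm Petri plates. Third-instar larvae aged 7 ± 1 day were prestarved 4 h and released singly into each plate. There were thirty replications per treatment, with a solvent control. Mortality was scored at 24 h.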

Assay [8] can be described thus: Inhibition of soil urease assessed as urea-N level at 1% compound level measured after 27 hr. The following applies: concentration not given here. A digest of the protocol: as §2
Assay [9] concerns Spodoptera litura. Briefly: Insect growth regulatory activity against Spodoptera litura third-instar larvae assessed as growth inhibition index at 0.1% measured after 24 hr post compound treatment by leaf-dip method. Format: functional.

Consider one compound from ChEMBL document CHEMBL3044914, “Synthesis of novel 12-aryl-8,9,10,12-tetrahydrobenzo[a]xanthene-11-thiones and evaluation of their biocidal effects” (2012).

Converted amounts (≈) assume the structure as drawn.

The inhibition is the relative decrease from the control value, in per cent. As a reminder, the mortality is the percentage killed. In the case of `Cc1ccc(C2C3=C(CC(C)(C)CC3=S)Oc3ccc4ccccc4c32)cc1` (stereo not drawn), the Activity in the assay on Spodoptera litura [1] is 10%; in the assay with Spodoptera litura [4], 50%; in the assay with Spodoptera litura [6] it was 10%. The EC50 with Macrophomina phaseolina was found to be 489 µg/mL (≈ 1270 µM); in the assay on Fusarium oxysporum, 410 µg/mL (≈ 1070 µM); in the assay with Alternaria porri, 385 µg/mL (≈ 1000 µM); in the assay with Athelia rolfsii it was 321 µg/mL (≈ 834 µM). Moreover, the inhibition in assay [2] turned out to be 33%; in assay [8], 12%. Moreover, the values for the mortality with Spodoptera litura [3], with Spodoptera litura [5] and with Spodoptera litura [7] were 10%, 30% and 20%, respectively. Further, in the assay on Spodoptera litura [9], the “growth inhibition (GI)” value stood at 50%.
